# Test results taken from ChEMBL document CHEMBL1121744, “Synthesis and antihypertensive activity of a series of 8-substituted 1-oxa-3,8-diazaspiro[4.5]decan-2-ones” (J Med Chem, 1981).
# Several values for one entry are separate records, joined by “and”; a condition that tells them apart may be missing. Equal values may be shown once. Activity calls are given as the source filed them. The rule behind the calls is not given here.
# Columns and labels:
# [1] = Distribution coefficient between 1-Octanol and phosphate buffer at pH7.4; assay type: physicochemical; conditions: 1-octanol/phosphate buffer, pH 7.4
# Canis familiaris [2] = experiment: Percent inhibition of the pressor responses to 0.75 ug/kg iv norepinephrine in pentobarbital-anesthetized dogs for a dose of 10 mg/kg; assay type: functional; conditions: Canis lupus familiaris
# Method in brief: (§1)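 Pentobarbital-anesthetized dogs (35 mg/kg iv) with femoral arterial pressure recording. Epinephrine (1 μg/kg), norepinephrine (0.75 μg/kg) and phenylephrine (7.5 μg/kg) iv challenges were given about every 10 min before and after rising iv test doses, which were spaced 90 min apart. Value is % inhibition of the pressor response.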
# Canis familiaris [3] = experiment: Percent inhibition of the pressor responses to 0.75 ug/kg iv norepinephrine in pentobarbital-anesthetized dogs for a dose of 1 mg/kg; assay type: functional; conditions: Canis lupus familiaris; method in brief: as §1
# Canis familiaris [4] = experiment: Change in mean arterial pressure in anesthetized dogs for a dose of 0.1 mg/kg; assay type: functional, Canis lupus familiaris, Artery
# Method in brief: (§2)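 Dogs anesthetized with sodium pentobarbital (35 mg/kg iv), femoral artery cannulated for pressure, ECG-triggered heart rate, femoral vein for dosing. Rising iv doses were given 90 min apart, and each dose is the full dose, not cumulative. Value is the maximal mean arterial pressure change 10–15 min after each dose, two dogs per compound, ±3 mmHg. Saline served as control.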
# Canis familiaris [5] = experiment: Change in mean arterial pressure in anesthetized dogs for a dose of 1 mg/kg; assay type: functional, Canis lupus familiaris, Artery; method in brief: as §2
# Canis familiaris [6] = experiment: Change in mean arterial pressure in anesthetized dogs for a dose of 10 mg/kg; assay type: functional, Canis lupus familiaris, Artery; method in brief: as §2
# Canis familiaris [7] = experiment: Percent inhibition of the pressor responses to 0.75 ug/kg iv norepinephrine in pentobarbital-anesthetized dogs for a dose of 5.0 mg/kg; assay type: functional; conditions: Canis lupus familiaris; method in brief: as §1
# Canis familiaris [8] = experiment: Percent inhibition of the pressor responses to 1 ug/kg iv Epinephrine in pentobarbital-anesthetized dogs for a dose of 0.1 mg/kg; assay type: functional; conditions: Canis lupus familiaris
# Method in brief: (§3)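 Dogs anesthetized with sodium pentobarbital 35 mg/kg iv; femoral artery cannulated for blood pressure, femoral vein for dosing. Epinephrine 1 μg/kg iv given at about 10-min intervals before and after increasing test doses. Test doses given iv at 90-min intervals. Result is per cent inhibition of the pressor response.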
# Canis familiaris [9] = experiment: Percent inhibition of the pressor responses to 1 ug/kg iv Epinephrine in pentobarbital-anesthetized dogs for a dose of 1 mg/kg; assay type: functional; conditions: Canis lupus familiaris; method in brief: as §1
# Canis familiaris [10] = experiment: Percent inhibition of the pressor responses to 1 ug/kg iv Epinephrine in pentobarbital-anesthetized dogs for a dose of 10 mg/kg; assay type: functional; conditions: Canis lupus familiaris; method in brief: as §3
# Canis familiaris [11] = experiment: Percent inhibition of the pressor responses to 7.5 ug/kg iv phenylephrine in pentobarbital-anesthetized dogs for a dose of 1 mg/kg; assay type: functional; conditions: Canis lupus familiaris; method in brief: as §1
# Canis familiaris [12] = experiment: Percent inhibition of the pressor responses to 7.5 ug/kg iv phenylephrine in pentobarbital-anesthetized dogs for a dose of 10 mg/kg; assay type: functional; conditions: Canis lupus familiaris; method in brief: as §1
# Rattus norvegicus [13] = experiment: Antihypertensive activity as percentage fall in systolic blood pressure in spontaneously hypertensive rats after a period of 4 hr for a dose of 50 mg/kg po; assay type: functional, Artery
# Method in brief: (§4)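 Male Okamoto-Aoki SHR, trained, in groups of four matched for mean systolic pressure; one group per run received water vehicle. Oral dosing in water (0.1 mL per 10 g) on two consecutive mornings. After the day-2 dose, rats were restrained at 30.0 ± 1.0 °C. Systolic pressure was read by tail cuff (inflated to 300 mmHg, first pulse) at 1–4 h. % fall is versus the untreated control group, by 1-tail t test (p ≤ 0.05).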
# Rattus norvegicus [14] = experiment: Antihypertensive activity as percentage fall in systolic blood pressure in spontaneously hypertensive rats after a period of 1 hr for a dose of 50 mg/kg; assay type: functional, Artery; method in brief: as §4
# Rattus norvegicus [15] = experiment: Percentage fall in systolic blood pressure in spontaneously hypertensive rats after 2 hr following 50 mg/kg p.o.; assay type: functional, Artery; conditions: route oral; method in brief: as §4
# Rattus norvegicus [16] = experiment: Percentage fall in systolic blood pressure in spontaneously hypertensive rats after 3 h following 50 mg/kg p.o.; assay type: functional, Artery; conditions: route oral; method in brief: as §4
# Canis familiaris [17] = experiment: Percent inhibition of the pressor responses to 7.5 ug/kg iv phenylephrine in pentobarbital-anesthetized dogs for a dose of 0.1 mg/kg; assay type: functional; conditions: Canis lupus familiaris; method in brief: as §1
# Rattus norvegicus [18] = experiment: The antihypertensive activity as percentage fall in systolic blood pressure in spontaneously hypertensive rats after a period of 1 hr for a dose of 100 mg/kg po; assay type: functional, Artery; method in brief: as §4
# Rattus norvegicus [19] = experiment: The antihypertensive activity as percentage fall in systolic blood pressure in spontaneously hypertensive rats after a period of 2 hr for a dose of 100 mg/kg po; assay type: functional, Artery; method in brief: as §4
# Rattus norvegicus [20] = experiment: The antihypertensive activity as percentage fall in systolic blood pressure in spontaneously hypertensive rats after a period of 3 hr for a dose of 100 mg/kg po; assay type: functional, Artery; method in brief: as §4
# Rattus norvegicus [21] = experiment: The antihypertensive activity as percentage fall in systolic blood pressure in spontaneously hypertensive rats after a period of 4 hr for a dose of 100 mg/kg po; assay type: functional, Artery; method in brief: as §4
# Rattus norvegicus [22] = experiment: Antihypertensive activity as percentage fall in systolic blood pressure in spontaneously hypertensive rats after a period of 4 hr for a dose of 50 mg/kg; assay type: functional, organism-based; set-up: dose 50 mg/kg; conditions: Artery; method in brief: as §4
# Rattus norvegicus [23] = experiment: The antihypertensive activity as percentage fall in systolic blood pressure in spontaneously hypertensive rats after a period of 1 hr for a dose of 25 mg/kg po; assay type: functional, Artery; method in brief: as §4
# Rattus norvegicus [24] = experiment: The antihypertensive activity as percentage fall in systolic blood pressure in spontaneously hypertensive rats after a period of 2 hr for a dose of 25 mg/kg po; assay type: functional, Artery; method in brief: as §4
# Rattus norvegicus [25] = experiment: The antihypertensive activity as percentage fall in systolic blood pressure in spontaneously hypertensive rats after a period of 3 hr for a dose of 25 mg/kg po; NS=Not significant; assay type: functional, organism-based; set-up: dose 25 mg/kg; conditions: Artery; method in brief: as §4
# Rattus norvegicus [26] = experiment: The antihypertensive activity as percentage fall in systolic blood pressure in spontaneously hypertensive rats after a period of 4 hr for a dose of 25 mg/kg po; NS=Not significant; assay type: functional, organism-based; set-up: dose 25 mg/kg; conditions: Artery; method in brief: as §4
structure (smiles),measurement,setting,value
Cc1ccc(N(CC2=NCCN2)c2cccc(O)c2)cc1 [PHENTOLAMINE],logD,[1],0.82
same,inhibition in vivo at 10 mg/kg,Canis familiaris [2],> 100%
same,inhibition in vivo at 1 mg/kg,Canis familiaris [3],> 100%
same,MAP,Canis familiaris [4],-9 mmHg
same,MAP,Canis familiaris [5],-11 mmHg
same,MAP,Canis familiaris [6],-33 mmHg
same,inhibition in vivo at 5 mg/kg,Canis familiaris [7],> 100%
same,inhibition in vivo at 0.1 mg/kg,Canis familiaris [8],41%
same,inhibition in vivo at 1 mg/kg,Canis familiaris [9],> 100%
same,inhibition in vivo at 10 mg/kg,Canis familiaris [10],> 100%
same,inhibition in vivo at 1 mg/kg,Canis familiaris [11],86%
same,inhibition in vivo at 10 mg/kg,Canis familiaris [12],100%
same,Decrease in blood pressure,Rattus norvegicus [13],16%
same,Decrease in blood pressure,Rattus norvegicus [14],37%
same,Decrease in blood pressure,Rattus norvegicus [15],30%
same,Decrease in blood pressure,Rattus norvegicus [16],19%
same,inhibition in vivo at 0.1 mg/kg,Canis familiaris [17],42%
O=C1NCC2(CCN(CC(O)C3COc4ccccc4O3)CC2)O1 (stereo not drawn),logD,[1],0.98
same,Decrease in blood pressure,Rattus norvegicus [18],24%
same,Decrease in blood pressure,Rattus norvegicus [19],14%
same,Decrease in blood pressure,Rattus norvegicus [20],11%
same,Decrease in blood pressure,Rattus norvegicus [21],16%
same,Decrease in blood pressure,Rattus norvegicus [14],28%
same,Decrease in blood pressure,Rattus norvegicus [15],12%
same,Decrease in blood pressure,Rattus norvegicus [16],21%
same,Decrease in blood pressure,Rattus norvegicus [22],Not significant
CCN1CC2(CCN(CC(O)C3COc4ccccc4O3)CC2)OC1=O (stereo not drawn),Decrease in blood pressure,Rattus norvegicus [23],18%
same,Decrease in blood pressure,Rattus norvegicus [24],9%
same,Decrease in blood pressure,Rattus norvegicus [25],inactive
same,Decrease in blood pressure,Rattus norvegicus [26],inactive
same,Decrease in blood pressure,Rattus norvegicus [14],32%
same,Decrease in blood pressure,Rattus norvegicus [15]; 50 mg/kg,18% and 15%
same,Decrease in blood pressure,Rattus norvegicus [16],11%
